CAL PDZ FP-1 = CAL PDZ peptide-binding inhibitors, primary screen, biochemical, fluorescence polarization, Cer-tagged CAL PDZ, HTS; Golgi-associated PDZ and coiled-coil motif-containing protein (Homo sapiens), Q9HD26; purified CAL PDZ, TMR-peptide fluorescence polarization, 1 h; inhibition, % at 20 µM; 330,000 compounds, 0.02% hits;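 active = highest replicate inhibition of at least 40%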;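 note: plate controls were DMSO neutral control wells for no effect and unlabeled competitor peptide control wells for full effect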
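Assay system – tagged CAL PDZ protein CerCALP, purified · Timing – 1 h at RT · Compound – single point, 20 µM · Measured by – fluorescence polarization from S- and P-plane intensities, G-factor corrected · Evaluation – inhibition from polarization loss · Probe or stimulus – TMR reporter peptide T*-PRC34 · Buffer or medium – pH 7.4 phosphate-saline buffer, reducing agent, detergent, IgG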
ALR inh = inhibitors of human ALR sulfhydryl oxidase, primary screen, biochemical, H2O2 detection, HRP-luminol luminescence, single point; AID 485317, 2010; 290,000 compounds, 3.8% hits; FAD-linked sulfhydryl oxidase ALR (Homo sapiens), P55789; purified ALR, DTT oxidation; inhibition, % (concentration not given with the values);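 active = mean replicate inhibition above about 79%, with every replicate also reaching it, limit read from the data; inconclusive = only one of the two criteria met; inactive = mean below limit and not every replicate reaching it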
Target sequence (P55789 whole entry, looked up): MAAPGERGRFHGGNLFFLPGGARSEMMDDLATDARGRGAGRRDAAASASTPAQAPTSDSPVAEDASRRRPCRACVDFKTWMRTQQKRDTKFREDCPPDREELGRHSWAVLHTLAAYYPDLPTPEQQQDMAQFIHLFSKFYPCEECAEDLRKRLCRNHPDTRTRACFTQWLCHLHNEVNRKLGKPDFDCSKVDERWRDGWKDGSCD
CAL PDZ FP-2 = untagged CAL PDZ binding inhibitors, primary screen, biochemical, fluorescence polarization, HTS; purified CAL PDZ, TMR-peptide fluorescence polarization, 1 h; inhibition, % at 24.9 µM; 300,000 compounds, 0.92% hits; AID 602252, 2012;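 active = mean inhibition of at least 30% with at least half of replicates also reaching 30%; inconclusive = no clear call, values can overlap the other calls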;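 note: 0% = DMSO neutral control and 100% = excess unlabeled competitor peptide PRC23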
Rtt109 Vps75 = inhibitors of C. albicans Rtt109/Vps75 HAT, primary screen, biochemical, ThioGlo CoA-SH fluorescence, plate reader; AID 540336, 2011; 330,000 compounds, 0.16% hits; purified Rtt109/Vps75, 4 h; inhibition, % at 34.9 µM; Histone acetyltransferase RTT109 (Candida albicans (strain SC5314 / ATCC MYA-2876)), …;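 active = inhibition of at least 50% in every replicate; inconclusive = best replicate reaches 50% inhibition but some replicates fall short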
Target sequence (Q5AAJ8 whole entry, looked up): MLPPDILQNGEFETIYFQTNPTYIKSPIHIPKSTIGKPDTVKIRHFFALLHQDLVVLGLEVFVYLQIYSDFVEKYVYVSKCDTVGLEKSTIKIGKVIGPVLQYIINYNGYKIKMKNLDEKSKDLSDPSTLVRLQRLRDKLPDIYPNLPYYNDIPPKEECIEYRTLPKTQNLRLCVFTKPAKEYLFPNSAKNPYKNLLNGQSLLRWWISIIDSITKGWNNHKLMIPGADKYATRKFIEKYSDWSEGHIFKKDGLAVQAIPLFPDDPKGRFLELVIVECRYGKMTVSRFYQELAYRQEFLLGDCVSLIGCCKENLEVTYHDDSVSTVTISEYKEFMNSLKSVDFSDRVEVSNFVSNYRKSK
DYRK1A inh = rat Dyrk1A kinase inhibitors, primary screen, biochemical, single point, plate reader; Dual specificity tyrosine-phosphorylation-regulated kinase 1A (Rattus norvegicus), Q63470; ADP-Glo luminescence, NFATc1 peptide; inhibition, % at 12.5 µM; 310,000 compounds, 0.43% hits; in the data active = inhibition above about 50%;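 note: plate controls were vehicle with enzyme for no effect and no enzyme for full effect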
Numbers without * were called inactive; ? = inconclusive; . = not tested or not shown. The list is not random: actives were taken first. Their share in the collection is about 4.3%.

SMILES | CAL PDZ FP-1 | ALR inh | CAL PDZ FP-2 | Rtt109 Vps75 | DYRK1A inh
O=C1c2ccccc2C(Nc2ccc3c(c2)OCCO3)N1Cc1ccc2c(c1)OCO2 (stereo not drawn) | -1 | 98* | . | 20 | 9
CCCCCC1C(=O)C[C@@H]2CCN3C(=O)CCC[C@H]1[C@H]23 (stereo partly drawn) | 1 | . | -5 | 10 | .
CCc1ccc(NC(=O)c2ccc(NC(=O)C3CCCO3)cc2)cc1 (stereo not drawn) | -3 | 2 | -7 | -4 | -9
O=C(CON=C1c2ccccc2-c2ccccc21)NC12CC3CC(CC(C3)C1)C2 | -1 | -12 | -3 | -1 | 14
O=C(Nc1ccc(F)cc1)C1CCCN1S(=O)(=O)c1cccc2nsnc12 (stereo not drawn) | 0 | -3 | 128* | -24 | -2
CCn1c(COc2cccc3ccccc23)nnc1SCC(N)=O | -1 | -4 | 52* | 5 | -2
CC(=O)Nc1ccc(S(=O)(=O)Nc2nc3ccccc3nc2Nc2ccc(N)cc2)cc1 | -3 | 100* | -3 | 2 | 11
CCN(CC)CCn1c2ccccc2c2nc3ccc([N+](=O)[O-])cc3cc21 | 1 | -10 | . | -2 | 3
Cc1cc(SCC(=O)OCC(=O)N(CCC#N)c2ccccc2)nc2ccccc12 | -4 | -5 | -9 | 6 | 10
Cc1nnc(SCc2nc3ccccc3s2)n1-c1ccccc1 | -3 | -131 | -1 | -1 | .
CC(=O)Nc1ccc(SCC(=O)NCC2(N3CCCCC3)CCCCC2)cc1 | 0 | 99* | 6 | 1 | -6
O=C(Nc1ccc2ccccc2c1)c1ccccc1F | 0 | -1 | . | -5 | 15
O=C(NCCc1ccccc1C(F)(F)F)C1CCC(=O)N(CCCN2CCCC2=O)C1 (stereo not drawn) | 0 | . | 52* | 0 | -3
COc1cc(/C=N/NS(=O)(=O)c2ccc(C(C)(C)C)cc2)cc([N+](=O)[O-])c1O | 0 | 65 | -2 | 20 | -3
O=C(CCc1ccncc1)N1CCCC(Nc2ccc(F)cc2)C1 (stereo not drawn) | -3 | 56 | -1 | 7 | 0
c1ccc2c(CSCCc3ccncc3)cccc2c1 | 0 | 100* | -1 | 0 | 4
Cc1cccnc1NC(=O)CCc1nnc2ccc(N3CCC4(CC3)OCCO4)nn12 | -1 | -2 | -4 | -5 | -5
O=C(CSc1nc(Nc2ccccc2)nc(N2CCOCC2)n1)NC1CCCCC1 | -1 | -3 | 0 | 0 | -5
CC(C)n1ncc2c(C(=O)NCC(=O)Nc3ccccc3Br)cc(C3CC3)nc21 | 0 | -4 | 46* | 4 | 4
C=CCn1c(C)cc(C(=O)COC(=O)c2ccc3c(c2)NC(=O)CS3)c1C | 0 | 98* | -2 | -10 | -3
N#Cc1c(NC(=O)/C=C/c2ccco2)sc2c1CCCC2 | -1 | 14 | 0 | -2 | 1
NCc1oc(-c2ccccc2)cc1C(=O)O | 1 | 4 | . | 0 | 19
COc1ccc(NC(=O)CSc2ccc3ccccc3c2)cc1S(=O)(=O)N1CCCCC1 | -3 | 28 | -7 | -6 | -4
NC(=S)NNc1cccc(Cl)c1 | -2 | 98* | 7 | 15 | 0
Cc1oc(-c2ccccc2F)nc1CN1CCC(C(=O)NC2CCCCCCC2)CC1 | -1 | . | -3 | 12 | 3
SMILES | CAL PDZ FP-1 | ALR inh | CAL PDZ FP-2 | Rtt109 Vps75 | DYRK1A inh
CCCCCCOc1ccc(/C=N/NC(=O)C2CC2)cc1 | -2 | -12 | -3 | -6 | 10
CC1=NNC(=O)C1CC(=O)N/N=C/c1sccc1C (stereo not drawn) | -2 | . | . | 5 | 6
NC(N)=N/N=C/c1ccc(OCc2ccccc2)c(OCc2ccccc2)c1 | -4 | -5 | -5 | 79* | 4
O=C(CSCc1ccco1)NC1CCCC1 | 0 | 99* | -1 | -1 | 3
CCOC(=O)CSc1nnc(CNC(=O)c2cccc(C)c2)n1C | 4 | -17 | 76* | -4 | 3
CCn1c(-c2cc(Br)ccc2O)n[nH]c1=S | 2 | 98* | -2 | 1 | 5
O=C(N/N=C/c1ccc(O)c(O)c1)C1CC1 | . | 99* | . | . | .
C/C(=N/NC(=O)CSc1nc2ccccc2s1)c1ccncc1 | 0 | 6 | 3 | -1 | 5
COCCN(CCOC)S(=O)(=O)c1ccc(C(=O)Nc2ccc(S(=O)(=O)Nc3nccc(C)n3)cc2)cc1 | -2 | 90* | -3 | 3 | -2
COc1ccc(C(=O)CSc2nccn2C)cc1 | -2 | 99* | 6 | 15 | 1
CC(=O)c1cccc(NC(=O)C(C)OC(=O)CCn2c(C)csc2=O)c1 (stereo not drawn) | 0 | . | 62* | 0 | -6
Cc1ccccc1CN1CCCC(C(=O)Nc2ccccc2Oc2cccnc2)C1 (stereo not drawn) | -1 | 0 | -1 | 6 | -3
CC1CCCN(C(=S)Nc2ccc(Nc3ccccc3)cc2)C1 (stereo not drawn) | -1 | 99* | 2 | 12 | 1
CCOc1ccc(/C=C2\SC(=S)N(NS(=O)(=O)c3ccccc3)C2=O)cc1OC | -6 | . | -5 | 30 | -4
Cc1c(N)cccc1N | 0 | 86* | -4 | 0 | .
CC(=O)Nc1ccc(S(=O)(=O)NNC(=O)c2ccc([N+](=O)[O-])cc2)cc1 | 0 | 72 | -3 | 1 | .
CCOC(=O)C1=C(Nc2ccc(Cl)cc2)OCC1=O | 0 | -1 | . | 5 | 7
CN1c2ccc([N+](=O)[O-])cc2N(C)C1(C)c1ccccc1 (stereo not drawn) | 2 | 99* | . | -2 | 11
Oc1ccc(Br)cc1CNc1cnc2ccccc2c1 | -1 | 55 | -2 | 16 | 6
CC(Sc1ncnc2sccc12)C(=O)Nc1ccc(C(N)=O)cc1 (stereo not drawn) | 1 | -11 | . | -4 | 10
Cc1cc(C)nc(Nc2n[nH]c(-c3ccccc3Cl)n2)n1 | 0 | 0 | 38* | . | -2
Nc1ccc(NC(=O)c2cccc(C(=O)Nc3ccc(N)cc3Cl)c2)c(Cl)c1 | . | 99* | -3 | 7 | 7
c1ccc(OCc2nc3ccccc3s2)cc1 | -3 | -1 | 0 | . | 1
Cc1ccccc1NCc1ccccc1O | 0 | 100* | . | -4 | 2
COc1ccc(Nc2nc(N)nc(CN3CCN(c4ccc(F)cc4)CC3)n2)cc1 | -2 | 99* | -4 | 14 | 0

Screening data as filed in PubChem.
